Laboratory results from ChEMBL document CHEMBL1154210, “Reversal of fluconazole resistance by sulfated sterols from the marine sponge Topsentia sp” (J Nat Prod, 2009).
Activity calls are given as the source filed them. The rule behind the calls is not given here.

Assays:
Candida albicans [1] = assay: Antimicrobial activity against fluconazole-resistant Candida albicans isolate 17 at 26 uM ater 24 hrs in presence of fluconazole; format: functional
In short: (§1)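 C. albicans isolates #1 and #17 in YPD at 1 × 10^4 CFU/mL final with saline-diluted samples plus fluconazole (DMSO) at ~1/3rd its IC50. 630 nm readings taken before and after 24 h at 37 °C. FIC was derived from checkerboard IC50s of each agent alone and in combination.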

Saccharomyces cerevisiae [2] = assay: Antimicrobial activity against azole-resistant Saccharomyces cerevisiae expressing null pump at 26 uM after 40 to 48 hrs in presence of fluconazole; format: functional
In short: (§2)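 S. cerevisiae strains (MDR1-overexpressing or null pump) inoculated in YPD at 1 × 10^4 CFU/mL final into saline-diluted samples. Fluconazole in DMSO at ~1/10th its IC50, with DMSO-only duplicates. Absorbance at 630 nm read before and after 40–48 h at 30 °C. Checkerboard IC50s combined into FIC (combination/alone ratios summed).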

Candida albicans [3] = assay: Antimicrobial activity against fluconazole-resistant Candida albicans 1758 over expressing MDR1 at 5.7 uM ater 24 hrs in presence of fluconazole; format: functional
In short: (§3)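 Broth microdilution in YPD with C. albicans inoculum at 1 × 10^4 CFU/mL final; samples diluted in 0.9% saline. Fluconazole in DMSO at ~1/3rd its IC50, with DMSO-only duplicates. OD 630 nm read before and after 37 °C for 24 h. A checkerboard of sample × fluconazole gave FIC = sum of combination/alone IC50 ratios for each agent.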

Candida albicans [4] = assay: Antimicrobial activity against fluconazole-susceptible Candida albicans isolate 1 at 26 uM ater 24 hrs in presence of fluconazole; format: functional; in short: as §1
Candida albicans [5] = assay: Antimicrobial activity against Fluconazole susceptible Candida albicans 1587 at 5.7 uM ater 24 hrs in presence of fluconazole; format: functional; in short: as §3
Saccharomyces cerevisiae [6] = assay: Antimicrobial activity against azole-resistant Saccharomyces cerevisiae expressing CDR1 efflux pump at 26 uM after 40 to 48 hrs in presence of fluconazole; format: functional
In short: (§4)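 Checkerboard combination in S. cerevisiae CDR1 efflux pump strain: compound diluted in 0.9% saline, crossed with FLU (in DMSO) over all concentration pairs; inoculum in YPD broth at 1 × 10^4 CFU/mL; incubated 30 °C for 40–48 h; growth read at 630 nm before and after incubation. FIC = (IC50 combined/IC50 alone) summed for compound and FLU.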

Saccharomyces cerevisiae [7] = assay: Antimicrobial activity against azole-resistant Saccharomyces cerevisiae expressing MDR1 at 26 uM after 40 to 48 hrs in presence of fluconazole; format: functional; in short: as §2
Candida albicans [8] = assay: Antimicrobial activity against fluconazole-susceptible Candida albicans 1587 at 189 uM ater 24 hrs in presence of fluconazole; format: functional; in short: as §3
Plasmodium falciparum [9] = assay: Antiprotozoal activity Plasmodium falciparum W2; format: functional, organism-based
Cryptococcus neoformans = assay: Antimicrobial activity against Cryptococcus neoformans; format: functional, organism-based
Candida albicans [10] = assay: Antimicrobial activity against fluconazole-susceptible Candida albicans isolate 1 at 13 uM ater 24 hrs in presence of fluconazole; format: functional; in short: as §1
Saccharomyces cerevisiae [11] = assay: Antimicrobial activity against azole-resistant Saccharomyces cerevisiae expressing MDR1 at 13 uM after 40 to 48 hrs in presence of fluconazole; format: functional; in short: as §2
Candida albicans [12] = assay: Antimicrobial activity against fluconazole-resistant Candida albicans isolate 17 at 13 uM ater 24 hrs in presence of fluconazole; format: functional; in short: as §1
Saccharomyces cerevisiae [13] = assay: Antimicrobial activity against azole-resistant Saccharomyces cerevisiae expressing CDR1 efflux pump at 13 uM after 40 to 48 hrs in presence of fluconazole; format: functional; in short: as §4
Pichia kudriavzevii = assay: Antimicrobial activity against Candida Krusei; format: functional, organism-based
Vero [14] = assay: Cytotoxicity against african green monkey Vero cells at 9 uM after 48 hrs by neutral red assay; format: cell-based; conditions: chlorocebus sabaeus
Plasmodium falciparum [15] = assay: Antiprotozoal activity Plasmodium falciparum D6; format: functional, organism-based
Saccharomyces cerevisiae [16] = assay: Antimicrobial activity against azole-resistant Saccharomyces cerevisiae expressing null pump at 13 uM after 40 to 48 hrs in presence of fluconazole; format: functional; in short: as §2
[17] = test system: Mycobacterium intracellulare; assay: Antimicrobial activity against Mycobacterium intracellular; format: functional, organism-based
Staphylococcus aureus = assay: Antimicrobial activity against methicillin resistant Staphylococcus aureus; format: functional, organism-based
Leishmania donovani = assay: Antiprotozoal activity Leishmania donovani by Alamar blue assay; format: functional, organism-based
Nakaseomyces glabratus = assay: Antimicrobial activity against Candida glabrata; format: functional, organism-based
Candida albicans [18] = assay: Antimicrobial activity against fluconazole-resistant Candida albicans 1758 over expressing MDR1 at 189 uM ater 24 hrs in presence of fluconazole; format: functional; in short: as §3
Candida albicans [19] = assay: Antimicrobial activity against Fluconazole susceptible Candida albicans 1587 at 194 uM ater 24 hrs in presence of fluconazole; format: functional; in short: as §3
Vero [20] = assay: Cytotoxicity against african green monkey Vero cells at 9.25 uM after 48 hrs by neutral red assay; format: cell-based; conditions: chlorocebus sabaeus
Candida albicans [21] = assay: Antimicrobial activity against fluconazole-resistant Candida albicans 1758 over expressing MDR1 at 194 uM ater 24 hrs in presence of fluconazole; format: functional; in short: as §3
Vero [22] = assay: Cytotoxicity against african green monkey Vero cells at 11.2 uM after 48 hrs by neutral red assay; format: cell-based; conditions: chlorocebus sabaeus

Row | SMILES | Activity (Plasmodium falciparum [9]) | Activity (Cryptococcus neoformans) | fractional inhibitory concentration index (FICI) (Candida albicans [10]) | fractional inhibitory concentration index (FICI) (Saccharomyces cerevisiae [11]) | fractional inhibitory concentration index (FICI) (Candida albicans [12]) | fractional inhibitory concentration index (FICI) (Saccharomyces cerevisiae [13]) | Activity (Pichia kudriavzevii) | Activity (Plasmodium falciparum [15]) | fractional inhibitory concentration index (FICI) (Saccharomyces cerevisiae [16]) | Activity [17] | Activity (Staphylococcus aureus) | Activity (Leishmania donovani) | Activity (Nakaseomyces glabratus) | also measured
1 | CC(C)[C@@H]1OC(=O)[C@@H](Cc2ccccc2)N(C)C(=O)[C@H](C(C)C)OC(=O)[C@@H](Cc2ccccc2)N(C)C(=O)[C@H](C(C)C)OC(=O)[C@@H](Cc2ccccc2)N(C)C1=O [BEAUVERICIN] |  |  |  |  |  |  |  |  |  |  |  |  |  | fractional inhibitory concentration index (FICI) (Candida albicans [1]): 0.7; fractional inhibitory concentration index (FICI) (Saccharomyces cerevisiae [2]): 3.38; fractional inhibitory concentration index (FICI) (Candida albicans [3]): 2.8; fractional inhibitory concentration index (FICI) (Candida albicans [4]): 0.5; fractional inhibitory concentration index (FICI) (Candida albicans [5]): 0.5; fractional inhibitory concentration index (FICI) (Saccharomyces cerevisiae [6]): 0.04; fractional inhibitory concentration index (FICI) (Saccharomyces cerevisiae [7]): 2.28
2 | C/C=C(\CC[C@](C)(O)[C@H]1[C@@H](O)C[C@H]2[C@@H]3CCc4cc(OS(=O)(=O)[O-])ccc4[C@H]3CC[C@@]21C)C(C)C.[Na+] | inactive | inactive | 1.5 | 0.08 | 1.3 | 1.04 | inactive | inactive | 1.1 | inactive | inactive | inactive | inactive | fractional inhibitory concentration index (FICI) (Candida albicans [8]): 1.7; Activity (Vero [14]): Non-toxic; fractional inhibitory concentration index (FICI) (Candida albicans [18]): 0.2
3 | C=C(CC[C@](C)(O)[C@H]1[C@@H](O)C[C@H]2[C@@H]3CCc4cc(OS(=O)(=O)[O-])ccc4[C@H]3CC[C@@]21C)C(C)C.[Na+] | inactive | inactive | 1.7 | 0.15 | 1.8 | 1.34 | inactive | inactive | 0.75 | inactive | inactive | inactive | inactive | fractional inhibitory concentration index (FICI) (Candida albicans [19]): 1.6; Activity (Vero [20]): Non-toxic; fractional inhibitory concentration index (FICI) (Candida albicans [21]): 0.2
4 | C/C=C(\CC[C@](C)(O)[C@H]1[C@@H](O)C[C@H]2[C@@H]3CCc4cc(O)ccc4[C@H]3CC[C@@]21C)C(C)C [GEODISTEROL] | inactive | inactive |  |  |  |  | inactive | inactive |  | inactive | inactive | inactive | inactive | Activity (Vero [22]): Non-toxic
